From ChEMBL document CHEMBL2176870 (J Med Chem, 2012) come the findings set out here.

Data set [1] can be described thus: Toxicity in iv dosed rat administered bid for 2 weeks. The data set is classed as organism-based. Conditions: in vivo. The method in brief:
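Rats dosed iv twice daily for 14 days. NOAEL assessed from clinical findings and from macroscopic and microscopic examination.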

The test system of data set [2] is Neisseria meningitidis. Briefly: Antibacterial activity against Neisseria meningitidis. It is filed as functional.
Data set [3] can be described thus: Terminal elimination half life in Sprague-Dawley rat lung at 2 x 50 mg/kg, iv. The data set is classed as ADME, organism-based. Set-up: dose 50 mg/kg, route intravenous. The conditions noted are these: read-out: beta t1/2 (converted). The method in brief:
(§1)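 Female Sprague–Dawley rats given two iv doses of 50 mg/kg. Levels measured in plasma, liver, kidney, brain, heart and lung. Cmax reported as ng/g for tissue and ng/mL for plasma; AUC(0–∞) as ng·h/mL. Half-life is the terminal elimination value.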

Data set [4] deals with Staphylococcus aureus. Nature of the data set: Antibacterial activity against methicillin-resistant Staphylococcus aureus NRS384 assessed as killing activity at 600 to 1200 mg q8h with prolonged infusion of 2 hrs. It is filed as functional, organism-based.
Data set [5] concerns Escherichia coli. Briefly: Antibacterial activity against Escherichia coli. It is filed as functional.
Data set [6] concerns Staphylococcus aureus. Nature of the data set: Antibacterial activity against methicillin-resistant Staphylococcus aureus NRS385 infected in Swiss mouse. It is filed as functional. The method in brief:
(§2)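 Murine lethal systemic infection by intraperitoneal MRSA challenge. A single subcutaneous dose was given 5 min after infection.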

Data set [7] deals with Staphylococcus aureus. Briefly: Antibacterial activity against methicillin-resistant Staphylococcus aureus NRS382 infected in Swiss mouse. The data set is classed as functional. The essentials:
as §2

The nature of data set [8]: Cytotoxicity against human HepG2 cells. The data set is classed as cell-based. Conditions: read-out: ED50 (the source's name).
Data set [9] can be described thus: AUC (0 to infinity) in Sprague-Dawley rat liver at 2 x 50 mg/kg, iv. The data set is classed as ADME, organism-based. Set-up: time infinity, dose 50 mg/kg, route intravenous. The essentials:
as §1

Data set [10] deals with Staphylococcus aureus. Nature of the data set: Antibacterial activity against methicillin-resistant Staphylococcus aureus NRS384 infected in Swiss mouse. The data set is classed as functional. The essentials: as §2
Data set [11] deals with Staphylococcus aureus. Nature of the data set: Antibacterial activity against methicillin-resistant Staphylococcus aureus. It is filed as functional.
Data set [12] is described as follows: Terminal elimination half life in Sprague-Dawley rat plasma at 2 x 50 mg/kg, iv. It is filed as ADME, organism-based. The arrangement: dose 50 mg/kg, route intravenous. Conditions: read-out: beta t1/2 (converted). The essentials:
as §1

Data set [13] concerns Staphylococcus epidermidis. Nature of the data set: Antibacterial activity against methicillin-resistant Staphylococcus epidermidis. The data set is classed as functional.
The nature of data set [14]: AUC (0 to infinity) in Sprague-Dawley rat brain at 2 x 50 mg/kg, iv. It is filed as ADME, organism-based. Set-up: time infinity, dose 50 mg/kg, route intravenous. The method in brief: as §1
Data set [15] in a line: Inhibition of cytochrome P450. It is filed as ADME.
Data set [16] relates to Staphylococcus aureus. Nature of the data set: Antibacterial activity against methicillin-susceptible Staphylococcus aureus. It is filed as functional.
In data set [17] the test system is Canis familiaris. Nature of the data set: Toxicity in beagle dog assessed as clinical signs of toxicity up to 100 mg/kg, iv. The data set is classed as organism-based, Canis lupus familiaris. Set-up: dose 100 mg/kg, route intravenous. The conditions noted are these: in vivo. The essentials:
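Beagle dogs given single iv infusions up to 100 mg/kg. Clinical signs and cardiovascular function, including QT interval, were monitored.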

Data set [18] is described as follows: AUC (0 to infinity) in Sprague-Dawley rat lung at 2 x 50 mg/kg, iv. The data set is classed as ADME, organism-based. Set-up: time infinity, dose 50 mg/kg, route intravenous. The method in brief: as §1

Values after ≈ are worked out from the molar mass of the structure shown. Active and inactive are the calls of the source. No cut-off for these calls is given here.

The NOAEL is the highest tested level that showed no adverse finding. A word on the MIC90: it is an inhibitory concentration at the 90% level, which refers to growth in some studies and to a panel of isolates in others. A lower MIC90 goes with greater potency. For orientation: ED50 means the midpoint of the dose-response relation. Read a low ED50 as greater potency. The AUC(0-inf) is total exposure, with the tail of the curve extrapolated. The low end stands for less exposure, the high end for more exposure.

In data set [1], `CCc1cc(O)c(Oc2ccc(C(N)=O)cc2F)cc1F` gave an NOAEL at 336 h of 200 mg/kg/day. The MIC90 in data set [2] was 0.25 µg/mL (≈ 0.852 µM); in data set [5], 1 µg/mL (≈ 3.41 µM); in data set [11], 0.12 µg/mL (≈ 0.409 µM); in [13], 2 µg/mL (≈ 6.82 µM); in data set [16], 0.06 µg/mL (≈ 0.205 µM). Also, the half-life in data set [3] was 354 min; in data set [12], 294 min. Moreover, in data set [4], the outcome was Active. Also, the ED50 is 28.3 mg/kg in data set [6], 19.3 mg/kg in data set [7] and 45.1 mg/kg in [10]. For the same compound, in data set [8], the CC50 was over 32 µg/mL. Moreover, the AUC(0-inf) was 105 µg·h/mL in [9], 27600 ng·h/mL in data set [14] and 18400 ng·h/mL in [18]. The “inhibition (INH)” value in data set [15] was “Active”. For the same compound, in [17], the Activity entry is “Non-toxic”.
